From article PMC4828974 (Cancer research, 2015)

What was measured:
[1] = test system: WASF3 phosphorylation in MDA-MB-231 cells; conditions: inactivation of HSP90; cited from earlier work
CYFIP1 [2] = target: CYFIP1 (Homo sapiens, UniProt Q7L576); experiment: Avidin-biotin pull down with biotinylated stapled peptides, western blot; assay type: binding; conditions: 2.5 µM versus 10 µM biotinylated peptide, MDA-MB-231 cells
Procedure, shortened: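 MDA-MB-231 cells exposed to biotin-labelled stapled test peptides at 2.5 or 10 µM, with biotinylated scrambled peptides as controls. Lysates incubated overnight at 4 °C with immobilised avidin resin. Pulled-down material resolved by SDS-PAGE and western blotted for CYFIP1.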

WASF3-CYFIP1 complex = WASF3-CYFIP1 complex (Homo sapiens, UniProt Q7L576); experiment: Immunoprecipitation of WASF3, western blot for CYFIP1; assay type: cell-based; conditions: MDA-MB-231 cells treated with peptide, IP of WASF3
[3] = test system: breast or prostate cancer cells; experiment: MTS cell proliferation assay; assay type: cell-based; conditions: 10 µM, over 24 hours
[4] = test system: breast and prostate cell lines; experiment: Scratch wound; assay type: cell-based; conditions: scratch wound assay, compared with DMSO and scrambled peptide
[5] = test system: breast and prostate cancer cells; experiment: Transwell invasion assay; assay type: cell-based; conditions: for reduction of invasion potential: Transwell, 24 hours, 10 µM, compared with SCR peptides or DMSO; for dose dependence of suppression of cell invasion: high dose 10 µM versus low dose 2.5 µM
[6] = test system: WASF3 phosphorylation in MDA-MB-231 cells; experiment: WASF3 phosphorylation status; assay type: cell-based; conditions: for WASF3 phosphorylation levels: MDA-MB-231 cells in serum
Procedure, shortened: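 MDA-MB-231 cells were treated with stapled peptides, the scrambled control peptide, or the HSP90 inhibitor 17-AAG for comparison. WASF3 was immunoprecipitated, with IgG IP as the negative control. Immunoblots were probed with the PY20 antibody for phosphorylation and with WASF3 antibody for total protein.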

WASF3 = WASF3 protein levels by western blot; assay type: cell-based; conditions: MDA-MB-231 cells cultured in serum
CYFIP1 [7] = experiment: CYFIP1 protein levels by western blot; assay type: cell-based; conditions: 24 hours treatment
KISS1 = KISS1 levels by western blot; assay type: cell-based; conditions: MDA-MB-231 cells, compared with scrambled peptides
[8] = target: Rac1/2 binding to the WASF3 complex (Homo sapiens, UniProt Q7L576); experiment: IP with WASF3 antibodies, western blot for Rac1/Rac2; assay type: cell-based; conditions: MDA-MB-231 cells
Procedure, shortened: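 MDA-MB-231 cells were left untreated or treated with stapled test peptides or a scrambled control peptide. Lysates were immunoprecipitated with anti-WASF3 antibody, and the immunocomplex was western blotted for Rac1 and Rac2.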

Sequence of WASF3-CYFIP1 complex (Q7L576 whole entry): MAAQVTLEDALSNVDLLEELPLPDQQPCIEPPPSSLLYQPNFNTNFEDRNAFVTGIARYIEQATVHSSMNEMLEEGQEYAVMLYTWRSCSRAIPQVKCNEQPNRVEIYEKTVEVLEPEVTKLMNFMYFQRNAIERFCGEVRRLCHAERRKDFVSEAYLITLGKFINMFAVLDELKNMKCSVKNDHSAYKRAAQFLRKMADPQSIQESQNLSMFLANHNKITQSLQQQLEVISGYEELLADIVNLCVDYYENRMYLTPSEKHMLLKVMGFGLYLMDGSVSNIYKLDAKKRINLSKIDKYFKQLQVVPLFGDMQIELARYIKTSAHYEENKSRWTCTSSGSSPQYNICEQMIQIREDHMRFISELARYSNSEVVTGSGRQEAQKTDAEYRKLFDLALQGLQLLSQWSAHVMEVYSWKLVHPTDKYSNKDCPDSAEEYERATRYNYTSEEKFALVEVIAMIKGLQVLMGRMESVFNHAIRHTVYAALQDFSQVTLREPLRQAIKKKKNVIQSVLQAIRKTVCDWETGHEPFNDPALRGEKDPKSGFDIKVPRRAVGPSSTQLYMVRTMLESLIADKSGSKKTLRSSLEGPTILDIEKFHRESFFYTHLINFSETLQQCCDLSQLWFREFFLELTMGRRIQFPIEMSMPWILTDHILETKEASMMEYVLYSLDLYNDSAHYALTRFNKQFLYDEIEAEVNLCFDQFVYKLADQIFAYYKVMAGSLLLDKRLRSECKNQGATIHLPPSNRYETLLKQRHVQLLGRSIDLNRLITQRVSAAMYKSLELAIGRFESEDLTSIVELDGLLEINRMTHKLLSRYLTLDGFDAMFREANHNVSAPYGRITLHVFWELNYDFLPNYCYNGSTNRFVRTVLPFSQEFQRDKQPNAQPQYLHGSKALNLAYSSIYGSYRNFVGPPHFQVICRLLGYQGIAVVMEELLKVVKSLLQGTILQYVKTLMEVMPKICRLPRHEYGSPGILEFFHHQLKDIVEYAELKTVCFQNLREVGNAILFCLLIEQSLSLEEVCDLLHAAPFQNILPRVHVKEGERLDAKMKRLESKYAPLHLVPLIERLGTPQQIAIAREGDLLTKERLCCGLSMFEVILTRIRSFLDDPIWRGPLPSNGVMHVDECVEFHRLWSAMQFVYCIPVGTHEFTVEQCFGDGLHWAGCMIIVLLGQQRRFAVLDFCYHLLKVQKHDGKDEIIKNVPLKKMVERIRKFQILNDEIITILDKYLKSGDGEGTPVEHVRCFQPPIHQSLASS
Sequence of WASF3-CYFIP1 complex (Q9Y2A7 whole entry partner): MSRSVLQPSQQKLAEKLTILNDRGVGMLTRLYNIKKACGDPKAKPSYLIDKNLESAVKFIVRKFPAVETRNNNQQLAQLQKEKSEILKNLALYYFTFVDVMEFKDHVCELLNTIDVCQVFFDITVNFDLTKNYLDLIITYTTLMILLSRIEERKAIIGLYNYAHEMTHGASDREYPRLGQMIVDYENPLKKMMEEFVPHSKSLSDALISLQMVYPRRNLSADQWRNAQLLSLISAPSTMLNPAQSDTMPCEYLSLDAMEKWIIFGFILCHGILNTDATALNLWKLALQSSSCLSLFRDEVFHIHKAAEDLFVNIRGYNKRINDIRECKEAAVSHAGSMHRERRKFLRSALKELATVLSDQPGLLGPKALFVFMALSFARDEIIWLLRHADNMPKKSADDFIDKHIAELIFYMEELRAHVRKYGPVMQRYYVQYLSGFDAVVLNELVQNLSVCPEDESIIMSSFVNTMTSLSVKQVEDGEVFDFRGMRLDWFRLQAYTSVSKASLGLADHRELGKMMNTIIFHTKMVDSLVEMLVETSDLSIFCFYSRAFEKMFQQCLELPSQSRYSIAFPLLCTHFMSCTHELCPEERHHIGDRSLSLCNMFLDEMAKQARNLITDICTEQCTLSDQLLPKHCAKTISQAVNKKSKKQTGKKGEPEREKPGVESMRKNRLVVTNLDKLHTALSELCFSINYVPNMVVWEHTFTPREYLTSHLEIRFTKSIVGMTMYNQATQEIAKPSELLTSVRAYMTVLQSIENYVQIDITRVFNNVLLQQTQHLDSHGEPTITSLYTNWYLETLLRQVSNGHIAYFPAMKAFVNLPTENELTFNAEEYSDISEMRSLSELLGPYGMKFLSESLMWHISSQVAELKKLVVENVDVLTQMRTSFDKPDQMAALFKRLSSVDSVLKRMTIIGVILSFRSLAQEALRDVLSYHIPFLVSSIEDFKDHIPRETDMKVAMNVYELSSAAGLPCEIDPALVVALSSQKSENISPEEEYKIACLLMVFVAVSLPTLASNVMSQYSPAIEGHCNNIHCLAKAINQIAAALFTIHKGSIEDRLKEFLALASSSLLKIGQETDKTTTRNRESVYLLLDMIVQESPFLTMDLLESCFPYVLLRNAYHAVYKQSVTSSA
Sequence of Rac1/2 binding to the WASF3 complex (Q7L576 whole entry): as the sequence (Q7L576 whole entry) above
Sequence of Rac1/2 binding to the WASF3 complex (Q9Y2A7 whole entry partner): as the sequence (Q9Y2A7 whole entry partner) above
Sequence of CYFIP1 (Homo sapiens, UniProt Q7L576) (Q7L576 whole entry): as the sequence (Q7L576 whole entry) above

Compound	WASF3 phosphoactivation [1]	concentration dependence of CYFIP1 pull down (CYFIP1 [2])	CYFIP1 in the WASF3 immunocomplex (WASF3-CYFIP1 complex)	cell proliferation [3]	migration potential / cell motility [4]	reduction of invasion potential [5]	dose dependence of suppression of cell invasion [5]	suppression of WASF3 phosphorylation compared with 17-AAG ([6]; MDA-MB-231 cells)	WASF3 phosphorylation levels [6]	WASF3 protein levels (WASF3)	intracellular levels of WASF3 or CYFIP1 (CYFIP1 [7])	KISS1 levels (KISS1)	Rac2 in the WASF3 IP [8]
C=CCNC1=C2C[C@@H](C)C[C@H](OC)[C@H](O)[C@@H](C)/C=C(\C)[C@H](OC(N)=O)[C@@H](OC)/C=C\C=C(/C)C(=O)NC(=CC1=O)C2=O [17-AAG]	reduced WASF3 phosphoactivation												
LEK*TNS*LAKIIRQL (sidechain bridge or staple) [WAHM1]		concentration-dependent	not present in the immunocomplex	no significant difference in cell proliferation	significant reduction in cell motility	50–75%	dose-dependent effect	more efficient than the 17-AAG HSP90 inhibitor	dramatic decrease in WASF3 phosphorylation levels	without a reduction in WASF3 protein levels	did not affect intracellular levels of either WASF3 or CYFIP1	increased KISS1 levels	could not be detected
LEKKTN*TLA*IIRQL (sidechain bridge or staple) [WAHM2]		concentration-dependent	not present in the immunocomplex	no significant difference in cell proliferation	significant reduction in cell motility	50–75%	dose-dependent effect		dramatic decrease in WASF3 phosphorylation levels	without a reduction in WASF3 protein levels	did not affect intracellular levels of either WASF3 or CYFIP1	increased KISS1 levels	
SRA*LLI*TKIQNELK (sidechain bridge or staple) [SCR1]													present
